The values below come from PubChem BioAssay.

For orientation: viability means a read-out of living cells in per cent, often relative to untreated cells. In general, inhibition refers to the change of the read-out against control, counted positive when it falls.

The source made the active and inactive calls.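 How the source made its calls, unless noted: active means viability loss from added drug above about 55%, and viability with drug at most 40%, in both replicates (limit read from the data, passing the limit was not always enough); inconclusive means both conditions met in only one replicate; inactive means neither replicate meets both conditions.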

Test [1] is described as follows: Her2 expression decrease, cell viability multiplex – SKBR3 breast tumor cells, AlphaScreen, ATP viability, primary screen (AID 461;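 active means Her2 level under about 52% in both replicate screens, with viability over 70% of control, limit read from the data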;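 on Her2 level: lower value means less Her2 protein in the cells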;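 on viability: percent of carrier control wells set as 100% viability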). The note with it: SKBR3 Her2 protein level, 18-24 h, measured here: SKBR3 viability, ATP luminescence, at 10 µM. A general note: Alpha assays give light when donor and acceptor beads are brought close together.
Test [2] deals with Receptor tyrosine-protein kinase erbB-2 (Homo sapiens) (UniProt P04626). The test is described as above. The settings on record: 18-24 h, at 10 µM, stronger effect = lower value.
Test [3] can be described thus: reduced viability of SK-BR-3 breast cancer cells – cell-based, 24 h, human, pilot screen (AID 572;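 active means viability at or below 10% of carrier control in both of two separate runs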;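 further: compound exposure lasted between 18 and 24 h rather than exactly 24 h; 100% = carrier-treated control wells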). The settings on record: SK-BR-3 viability, CellTiter-Glo luminescence, at 10 µM, stronger effect = lower value.
Test [4] in a line: HUVEC growth inhibition – cell-based, human, primary screen (AID 575;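 active means viability at or below 30% in both replicate assays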;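 further: 100% = median of untreated cell wells with 0.1% DMSO on each plate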). The settings on record: HUVEC proliferation, CellTiter-Glo luminescence, 72 h; at 10 µM; stronger effect = lower value. A digest of the protocol: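 material = primary HUVEC, no more than 12 passages | input = 1250 cells per well | controls = vehicle and MePR control wells | measured by = CTG luminescence | times = 72 h compound incubation | format = collagen-coated 384-well format | read-out = % viability vs DMSO wells | doses = single 10 µM dose, 0.1% DMSO, from 5x medium stock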
(In general: ATP-based viability assays read luminescence as a measure of living cells.)

Test [5] is described as follows: H69AR cell proliferation blockers – human, duplicate replicates, primary screen (AID 580;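 active means viability at or under a set limit in both replicates, limit being median viability minus 3 SD, cut at about 48% in these data, passing the limit was not always enough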;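 further: 100% = mean luminescence of untreated wells and 0% = no signal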). The note with it: H69AR lung tumor cells viability, ATP luminescence, 72 h; at 10 µM; stronger effect = lower value.
A short description of test [6]: MRP1 drug-resistance reversers in H69AR cells – cell-based, doxorubicin co-treatment, pilot screen (AID 601). The note with it: CellTiter-Glo, 72 h, at 10 µM; for differential viability (reversal): stronger effect = higher value.
A short description of test [7]: yeast transport mutant growth inhibition pilot in 384-well plates, post-Golgi transport modulator project (AID 636; in the data active means inhibition above about 31%). The note with it: absorbance 615 nm, about 18 h, stronger effect = higher value.
Test [8] can be described thus: growth suppression of yeast trafficking mutant, preliminary HTS, modulators of trafficking downstream of Golgi apparatus project, 1536-format plate, OD 615 nm (AID 637; in the data active means inhibition above about 30%). The settings on record: yeast transport mutant growth, absorbance 615 nm, 18 h; stronger effect = higher value.
Setting [9] is: H69AR cells + 2 uM doxorubicin, measured here: viability with 2 uM doxorubicin, stronger effect = lower value.
Where [10] appears, read: H69AR cells, compound alone cytotoxicity.

Receptor tyrosine-protein kinase erbB-2 (Homo sapiens), sequence (P04626 whole entry, looked up): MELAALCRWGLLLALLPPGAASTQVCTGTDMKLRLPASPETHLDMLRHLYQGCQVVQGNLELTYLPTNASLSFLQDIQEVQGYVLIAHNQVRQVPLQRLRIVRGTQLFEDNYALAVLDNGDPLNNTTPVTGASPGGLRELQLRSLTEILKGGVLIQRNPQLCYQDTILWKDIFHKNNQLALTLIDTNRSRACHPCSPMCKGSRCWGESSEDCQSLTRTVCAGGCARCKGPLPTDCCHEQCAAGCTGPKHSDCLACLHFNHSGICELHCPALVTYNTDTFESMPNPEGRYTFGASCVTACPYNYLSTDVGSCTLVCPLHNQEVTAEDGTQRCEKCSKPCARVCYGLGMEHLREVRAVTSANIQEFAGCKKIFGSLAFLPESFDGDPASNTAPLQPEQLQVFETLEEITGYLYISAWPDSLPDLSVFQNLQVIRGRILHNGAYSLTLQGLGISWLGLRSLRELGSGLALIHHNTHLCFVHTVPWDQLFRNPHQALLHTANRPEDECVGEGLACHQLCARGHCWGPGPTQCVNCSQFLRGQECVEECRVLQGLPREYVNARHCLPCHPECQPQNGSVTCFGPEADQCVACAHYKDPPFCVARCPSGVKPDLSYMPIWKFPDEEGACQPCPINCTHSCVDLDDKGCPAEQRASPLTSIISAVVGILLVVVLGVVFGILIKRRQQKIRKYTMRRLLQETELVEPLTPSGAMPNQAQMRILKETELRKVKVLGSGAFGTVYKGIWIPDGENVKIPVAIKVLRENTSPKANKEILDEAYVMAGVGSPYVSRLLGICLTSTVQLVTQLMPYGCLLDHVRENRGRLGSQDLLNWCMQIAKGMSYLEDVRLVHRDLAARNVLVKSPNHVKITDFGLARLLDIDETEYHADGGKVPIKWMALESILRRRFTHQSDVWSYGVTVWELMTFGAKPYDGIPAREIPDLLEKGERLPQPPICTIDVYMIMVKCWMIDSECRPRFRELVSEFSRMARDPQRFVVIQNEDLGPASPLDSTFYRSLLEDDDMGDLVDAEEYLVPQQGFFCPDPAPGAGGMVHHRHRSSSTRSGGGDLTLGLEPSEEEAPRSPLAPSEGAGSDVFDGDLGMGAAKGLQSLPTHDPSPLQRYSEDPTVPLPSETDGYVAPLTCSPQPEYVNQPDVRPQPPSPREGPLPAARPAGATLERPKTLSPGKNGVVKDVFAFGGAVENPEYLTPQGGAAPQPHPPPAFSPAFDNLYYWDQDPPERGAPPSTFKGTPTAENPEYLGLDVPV

Turning to `O=C(CSc1nccn1-c1cccc(Cl)c1)NC1CCCC1`, the viability in test [1] was 95.5%; in test [3], 95.5% (inactive); in test [4] it was 95.5% (inactive); in test [5], 111% (inactive); in test [6] (setting [9]), 101%; in test [6] (setting [10]), 111%. Moreover, the Her2 level in test [2] is 86% (inactive). In test [6] (H69AR cells + 2 uM doxorubicin), the differential viability (reversal) is 10.3% (inactive). Moreover, the values for the inhibition in test [7] and in test [8] were 0.91% (inactive) and 14.1% (inactive), respectively.
With `COc1cccc(NC(=O)Cc2nnc(SCC(=O)c3ccccc3)n2C)c1`, the viability was 92% in test [1]; 92% (inactive) in test [3]; 85% (inactive) in test [4]; 68.1% (inactive) in test [5]; 59.4% in test [6] (setting [9]); 68.1% in test [6] (setting [10]). The Her2 level in test [2] is 83.5% (inactive). Besides, in test [6] (H69AR cells + 2 uM doxorubicin), the differential viability (reversal) was 8.65% (inactive). For the same compound, the inhibition was -2.24% (inactive) in test [7] and -3.49% (inactive) in test [8].
Turning to `COc1ccc(C(C)=O)c(OC(=O)c2ccc(OC)c(OC)c2)c1`, the viability in test [1] is 104%; in test [3] it was 104% (inactive); in test [4] it was 92.8% (inactive); in test [5] it was 98.6% (inactive); in test [6] (setting [9]) it was 97.5%; in test [6] (setting [10]) it was 98.6%. Further, in test [2], the Her2 level was 88.5% (inactive). In test [6] (H69AR cells + 2 uM doxorubicin), the differential viability (reversal) is 1.11% (inactive). Besides, the inhibition in test [7] was -6.4% (inactive); in test [8], -3.33% (inactive).
For `O=C(Nc1cccc(F)c1)c1ccc2c(c1)OCO2`, the viability in test [1] is 97.5%; in test [3], 97.5% (inactive); in test [4], 103% (inactive); in test [5], 97.1% (inactive); in test [6] (setting [9]) it was 83.7%; in test [6] (setting [10]) it was 97.1%. Besides, in test [2], the Her2 level was 106% (inactive). Further, in test [6] (H69AR cells + 2 uM doxorubicin), the differential viability (reversal) is 13.4% (inactive). Also, the inhibition is -2.63% (inactive) in test [7] and -3.44% (inactive) in test [8].
`O=C(c1ccc2c(c1)[nH]c(=S)n1c3ccccc3nc21)N1CCN(c2ncccn2)CC1`: the viability in test [1] is 100%; in test [3], 100% (inactive); in test [4] it was 88.7% (inactive); in test [5], 96.3% (inactive); in test [6] (setting [9]), 90.8%; in test [6] (setting [10]) it was 96.3%. Further, the Her2 level in test [2] was 82% (inactive). In addition, the differential viability (reversal) in test [6] (H69AR cells + 2 uM doxorubicin) is 5.5% (inactive). Further, the inhibition in test [7] is -3.95% (inactive); in test [8], 3.67% (inactive).
Take `Cc1ccc2nsnc2c1S(=O)(=O)N(Cc1cc2cccc(C)c2[nH]c1=O)CC1CCCO1` (stereo not given): the viability in test [1] was 81.5%; in test [3], 81.5% (inactive); in test [4] it was 82.3% (inactive); in test [5], 21.4% (active); in test [6] (setting [9]), 21.4%; in test [6] (setting [10]), 21.4%. For the same compound, the Her2 level in test [2] was 89% (inactive). Besides, in test [6] (H69AR cells + 2 uM doxorubicin), the differential viability (reversal) was 0% (inactive). Moreover, the results for the inhibition in test [7] and in test [8] were -5.6% (inactive) and -0.66% (inactive), respectively.
With `O=C(CSc1nc2ccsc2c(=O)n1NC(=O)c1ccccc1)Nc1nccs1`, the viability was 105% in test [1]; 105% (inactive) in test [3]; 96.9% (inactive) in test [4]; 100% (inactive) in test [5]; 98% in test [6] (setting [9]); 100% in test [6] (setting [10]). In addition, the Her2 level in test [2] is 86.5% (inactive). The differential viability (reversal) in test [6] (H69AR cells + 2 uM doxorubicin) is 2.06% (inactive). For the same compound, the inhibition in test [7] was -4.74% (inactive); in test [8], -2.83% (inactive).
Turning to `O=C(CC(C(=O)N1CCc2ccccc21)n1ccnc1)NCc1cccnc1` (stereo not given), the viability was 100% in test [1]; 100% (inactive) in test [3]; 97.9% (inactive) in test [4]; 89.1% (inactive) in test [5]; 100% in test [6] (setting [9]); 89.1% in test [6] (setting [10]). For the same compound, the Her2 level in test [2] was 100% (inactive). Also, the differential viability (reversal) in test [6] (H69AR cells + 2 uM doxorubicin) was -10.9% (inactive). Also, the inhibition was 1.17% (inactive) in test [7] and 1.8% (inactive) in test [8].
With `O=C(CSc1ncccn1)c1ccccc1Br`, the viability in test [1] was 120%; in test [3] it was 120% (inactive); in test [4], 116% (inactive); in test [5], 90.7% (inactive); in test [6] (setting [9]) it was 94.9%; in test [6] (setting [10]) it was 90.7%. In test [2], the Her2 level is 93.5% (inactive). Also, in test [6] (H69AR cells + 2 uM doxorubicin), the differential viability (reversal) is -4.21% (inactive). Besides, the inhibition in test [7] was -6.32% (inactive); in test [8] it was -1.64% (inactive).
Consider `CCCCn1nnc(NC(=O)c2cc3ccccc3o2)n1`, for which the viability in test [1] was 107%; in test [3] it was 107% (inactive); in test [4], 119% (inactive); in test [5], 81.6% (inactive); in test [6] (setting [9]), 90.3%; in test [6] (setting [10]), 81.6%. In addition, in test [2], the Her2 level was 88.5% (inactive). Further, the differential viability (reversal) in test [6] (H69AR cells + 2 uM doxorubicin) is -8.71% (inactive). In addition, the inhibition in test [7] was 0.13% (inactive); in test [8], 8% (inactive).
As for `CCCCNC(=O)CN(C1CCCCC1)S(C)(=O)=O`, the viability in test [1] was 104%; in test [3], 104% (inactive); in test [4], 101% (inactive); in test [5], 103% (inactive); in test [6] (setting [9]), 92.4%; in test [6] (setting [10]) it was 103%. The Her2 level in test [2] is 107% (inactive). In addition, the differential viability (reversal) in test [6] (H69AR cells + 2 uM doxorubicin) is 11% (inactive). The inhibition in test [7] is -4.47% (inactive); in test [8] it was -0.16% (inactive).
As to `Cc1ccc(-n2c(=O)c(C#N)cc3c(=O)n4ccccc4nc32)cc1`, the viability in test [1] was 100%; in test [3], 100% (inactive); in test [4], 62.1% (inactive); in test [5], 97% (inactive); in test [6] (setting [9]), 89.6%; in test [6] (setting [10]) it was 97%. In addition, in test [2], the Her2 level was 84.5% (inactive). In test [6] (H69AR cells + 2 uM doxorubicin), the differential viability (reversal) was 7.35% (inactive). Moreover, the figures for the inhibition in test [7] and in test [8] were -4.59% (inactive) and 2.06% (inactive), respectively.
Take `O=C1CC(c2ccccc2)n2nc(NC(=O)c3ccccn3)nc2N1` (stereo not given): the viability is 104% in test [1]; 104% (inactive) in test [3]; 84.3% (inactive) in test [4]; 66.2% (inactive) in test [5]; 84.9% in test [6] (setting [9]); 66.2% in test [6] (setting [10]). Besides, the Her2 level in test [2] is 78% (inactive). Further, in test [6] (H69AR cells + 2 uM doxorubicin), the differential viability (reversal) was -18.7% (inactive). In addition, the inhibition in test [7] is -4.59% (inactive); in test [8], 4.6% (inactive).
Take `COc1ccc(C2CC(=O)C3=C(C2)Nc2ccccc2N(C(=O)C2CC2)C3c2cccnc2)cc1OC` (stereo not given): the viability in test [1] is 99.5%; in test [3], 99.5% (inactive); in test [4], 89% (inactive); in test [5], 97.9% (inactive); in test [6] (setting [9]), 96.1%; in test [6] (setting [10]) it was 97.9%. Further, the Her2 level in test [2] is 96.5% (inactive). For the same compound, the differential viability (reversal) in test [6] (H69AR cells + 2 uM doxorubicin) was 1.81% (inactive). The inhibition is -0.79% (inactive) in test [7] and -1.67% (inactive) in test [8].
For `Cc1cc(Nc2ccccc2)n(CCC#N)n1`, the viability in test [1] was 83.5%; in test [3] it was 83.5% (inactive); in test [4], 105% (inactive); in test [5], 102% (inactive); in test [6] (setting [9]), 92.9%; in test [6] (setting [10]), 102%. Besides, the Her2 level in test [2] is 84.5% (inactive). For the same compound, the differential viability (reversal) in test [6] (H69AR cells + 2 uM doxorubicin) was 9.18% (inactive). Also, the results for the inhibition in test [7] and in test [8] were -5.73% (inactive) and 7.7% (inactive), respectively.
As to `CCC1(NC(C)=O)CC2CC1CC2NC(C)=O` (stereo not given), the viability in test [1] was 94.5%; in test [3], 94.5% (inactive); in test [4] it was 107% (inactive); in test [5] it was 100% (inactive); in test [6] (setting [9]), 89.1%; in test [6] (setting [10]), 100%. Besides, the Her2 level in test [2] was 100% (inactive). Also, in test [6] (H69AR cells + 2 uM doxorubicin), the differential viability (reversal) is 11% (inactive). The inhibition in test [7] was -3.2% (inactive); in test [8], -5.74% (inactive).
